Assay results reported in ChEMBL document CHEMBL1221214, “Cytosporone B is an agonist for nuclear orphan receptor Nur77” (Nat Chem Biol, 2008).
Active and inactive are the calls of the source. No cut-off for these calls is given here.

What was measured:
[1] = molecular target: T1, Nuclear receptor subfamily 4immunitygroup A member 1 (Homo sapiens, UniProt P22736); test: Binding affinity to GST-tagged nuclear orphan receptor Nur77 at 25 degC by fluorescence quenching analysis
Method in brief: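 GST-Nur77 intrinsic fluorescence (emission maximum 336 nm) monitored while increasing Csn-B amounts were added; inner-filter contribution estimated with GST alone and subtracted to give corrected quenching curves.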

[2] = molecular target: T1, Nuclear receptor subfamily 4immunitygroup A member 1; test: Binding affinity to nuclear orphan receptor Nur77 assessed as conformational change in receptor by CD spectroscopic
[3] = molecular target: Nuclear receptor subfamily 4 group A member 1 (Mus musculus) (UniProt P12813); test: Agonist activity at Nur77 in wild-type mouse C57BL/6 assessed as phosphofructokinase mRNA at 50 mg/kg, ip after 300 mins by real-time PCR analysis; assay type: functional, organism-based; set-up: dose 50 mg/kg
Chain of Nuclear receptor subfamily 4 group A member 1 (Mus musculus) (P12813 whole entry): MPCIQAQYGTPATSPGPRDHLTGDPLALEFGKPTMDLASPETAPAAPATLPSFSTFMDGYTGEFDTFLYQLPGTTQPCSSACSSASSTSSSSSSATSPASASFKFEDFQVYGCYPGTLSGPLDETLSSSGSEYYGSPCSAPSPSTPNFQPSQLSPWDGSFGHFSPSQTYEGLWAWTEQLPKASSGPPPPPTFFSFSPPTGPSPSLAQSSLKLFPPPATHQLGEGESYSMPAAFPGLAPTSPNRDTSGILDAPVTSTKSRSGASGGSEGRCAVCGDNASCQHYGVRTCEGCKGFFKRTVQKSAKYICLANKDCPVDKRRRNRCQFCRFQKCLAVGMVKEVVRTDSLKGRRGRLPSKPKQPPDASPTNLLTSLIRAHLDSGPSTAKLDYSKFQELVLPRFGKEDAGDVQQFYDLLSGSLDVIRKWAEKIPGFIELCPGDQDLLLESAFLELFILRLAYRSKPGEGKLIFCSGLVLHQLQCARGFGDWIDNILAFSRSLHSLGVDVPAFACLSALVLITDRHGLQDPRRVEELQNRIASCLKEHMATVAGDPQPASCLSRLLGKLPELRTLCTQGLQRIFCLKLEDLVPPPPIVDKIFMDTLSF

[4] = molecular target: T1, Nuclear receptor subfamily 4immunitygroup A member 1; test: Induction of SRC2-enhanced Nur77 transactivational activity in human BGC823 cells after 12 hrs by luciferase/beta-galactosidase reporter assay; assay type: cell-based; settings: BGC-823
Method in brief: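 BGC-823 cells cotransfected with or without SRC-1, SRC-2 or SRC-3, plus NurRE-luciferase reporter and β-galactosidase, then treated for 12 h at a range of concentrations. Fold induction is each luciferase activity relative to non-SRC transfection at the same concentration.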

T1 sequence (P22736 whole entry): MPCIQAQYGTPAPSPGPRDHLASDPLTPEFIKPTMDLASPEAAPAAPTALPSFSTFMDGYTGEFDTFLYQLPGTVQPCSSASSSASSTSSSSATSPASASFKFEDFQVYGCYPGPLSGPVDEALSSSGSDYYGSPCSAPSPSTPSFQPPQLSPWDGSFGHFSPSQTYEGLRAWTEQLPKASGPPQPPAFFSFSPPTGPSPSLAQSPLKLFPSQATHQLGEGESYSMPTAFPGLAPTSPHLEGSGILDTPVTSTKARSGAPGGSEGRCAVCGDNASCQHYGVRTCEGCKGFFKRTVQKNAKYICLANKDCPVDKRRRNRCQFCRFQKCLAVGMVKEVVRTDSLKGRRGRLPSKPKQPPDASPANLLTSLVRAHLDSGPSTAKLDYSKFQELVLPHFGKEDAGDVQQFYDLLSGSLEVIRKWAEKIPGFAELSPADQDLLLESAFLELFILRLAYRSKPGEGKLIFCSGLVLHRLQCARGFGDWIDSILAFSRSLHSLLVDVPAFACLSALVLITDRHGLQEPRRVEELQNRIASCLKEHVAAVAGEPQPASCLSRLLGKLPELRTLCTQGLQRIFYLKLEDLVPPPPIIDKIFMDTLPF

CCCCCCCC(=O)c1c(O)cc(O)cc1CC(=O)OCC [CYTOSPORONE B]
Activity [1]: Active | Activity [2]: Active | Activity [3]: inactive | Activity [4]: Dose-dependent effect
